The source of these data is the array DNA melting data of Ke et al. (doi:10.1101/2024.01.08.574731).

The nature of series [1]: melting temperature; fluorescence melt of hairpins on a sequencing array, two-state fit, raised by 9.35 °C to match UV melts. The following applies: sodium 0.088 M. Put shortly: (§1)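 Two-state fits, bootstrapped, provided melting temperature and folding enthalpy from Cy3 fluorescence normalised to pre-quench Cy3 and to control constructs. Library hairpins with annealed Cy3 and quencher oligos were imaged on a sequenced MiSeq flow cell in 50 mM Na-HEPES pH 8.0, 25 mM NaCl, at 2.5 °C intervals up to 60 °C. Four replicates were combined with inverse-variance weighting. A 9.35 °C upward shift was applied to fitted temperatures to match UV melts.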

The nature of series [2]: folding enthalpy; higher = less favourable; fluorescence melt of hairpins on a sequencing array, two-state fit. The following applies: sodium 0.088 M. Put shortly:
as §1

On to GTCATAGGAAACTACGAC (((.(((....))).))), for which the Tm in series [1] amounted to 30.8 °C. Further, the folding enthalpy in series [2] is -16.5 kcal/mol.
Regarding GACGGCGAAAGCCGTGTC ((((((....)))..))), in series [1], the Tm came out at 63.9 °C. In addition, in series [2], the folding enthalpy was -9.28 kcal/mol.
For GCTAACGAAAGTTTTAGC ((((((....)))..))), in that order: 33.6 °C and -17.4 kcal/mol.
As to GTCAATGCGAAAGCAGAC (((..(((....)))))), in series [1], the Tm came to 39.1 °C. The folding enthalpy in series [2] is -16.3 kcal/mol.
For GGTTCCGAAAGGAGGACC ((((((....)))..))), in that order: 38.1 °C and -18.8 kcal/mol.
For GGTCTAGAAATAGACC ((((((....)))))) the same measures were 51.8 °C and -38.1 kcal/mol.
For GAAGAGGGAAACTTCTTC (((((.(....).))))) the same measures were 41 °C and -30.1 kcal/mol.
For GACGGTACGAAAGTAGTC (((..(((....)))))), the Tm in series [1] came out at 34.5 °C. Also, in series [2], the folding enthalpy is -16 kcal/mol.
For GCGAGAGGAAACTCCCGC (((.(((....))).))) the same measures were 48.5 °C and -35.5 kcal/mol.
With GGTTCACGAAAGTGCACC (((.(((....))).))), the Tm in series [1] is 50.5 °C. The folding enthalpy in series [2] is -29.7 kcal/mol.
For GTTGCCCCGAAAGGGAAC (((..(((....)))))) the same measures were 39.2 °C and -14.2 kcal/mol.
For GCTAAGCGAAAGCAGAGC (((..((....))..))) the same measures were 43.4 °C and -23.9 kcal/mol.
For GGCTTCGAAAGAATAGCC ((((((....)))..))) the same measures were 45.3 °C and -27.6 kcal/mol.
On to CGAGAACGGAAACGTTCG (((..(((....)))))), for which the Tm in series [1] amounted to 52.9 °C. The folding enthalpy in series [2] is -25.3 kcal/mol.
For GTGGCTGGAAACGGTCAC (((.(.(....).).))), in that order: 44.5 °C and -30.7 kcal/mol.
Regarding GATAGCGAAAGCTCATC ((((((....))).))), the Tm in series [1] worked out at 36.5 °C. Further, the folding enthalpy in series [2] was -13.3 kcal/mol.
Consider GAACGTGAAAACGTTC ((((((....)))))), for which, in series [1], the Tm was determined as 58.1 °C. For the same sequence, the folding enthalpy in series [2] is -34 kcal/mol.
In the case of CGCAGTCGGAAACGAGCG (((..(((....)))))), in series [1], the Tm came out at 36 °C. Further, the folding enthalpy in series [2] is -10.9 kcal/mol.
For GATCATGTCCATGATC ((((((....)))))) the same measures were 54.8 °C and -42.5 kcal/mol.
On to GATCTTTTTAAGATC ((((((...)))))), for which the Tm in series [1] stood at 47.1 °C. For the same sequence, the folding enthalpy in series [2] is -32.2 kcal/mol.
Take GGTTTAGGAAACTAAATC (.(((((....))))).): the Tm in series [1] is 35.5 °C. In series [2], the folding enthalpy is -22.2 kcal/mol.
For GATCCTATCTAGGATC ((((((....)))))), in that order: 52.7 °C and -37.3 kcal/mol.
GCTCTGCGAAAGCAAGGC ((..(((....)))..)): in series [1], the Tm turned out to be 46.9 °C. For the same sequence, in series [2], the folding enthalpy was -17.7 kcal/mol.
For GATGCGGCGAAAGCCATC (((..(((....)))))) the same measures were 29.2 °C and -11.6 kcal/mol.
For GATAGCGAAAGCTGTATC ((((((....)))..))) the same measures were 31.9 °C and -12.8 kcal/mol.
On to AACCTGAAAAGGTT (((((....))))), for which, in series [1], the Tm is 45.5 °C. Also, in series [2], the folding enthalpy is -20 kcal/mol.
For GTAGTCGGAAACGACTGC (.(((((....))))).) the same measures were 53.7 °C and -29 kcal/mol.
Consider GCAAGTGGAAACGCTTGC (((((.(....).))))), for which, in series [1], the Tm was 54.9 °C. The folding enthalpy in series [2] was -39.1 kcal/mol.
As for GGTAGCGAAAGCTGACC ((((((....))).))), in series [1], the Tm is 49.7 °C. In addition, the folding enthalpy in series [2] was -17.2 kcal/mol.
For GATCGCGGAAACGCAATC (((.(((....))).))), in series [1], the Tm came to 41.3 °C. Further, the folding enthalpy in series [2] was -22.6 kcal/mol.
Turning to GGTGTGGGAAACCACGCC ((.((((....)))).)), in series [1], the Tm was 60.5 °C. Further, the folding enthalpy in series [2] is -27.4 kcal/mol.
For GCGTGAGGAAACCCACGC (((((.(....).))))) the same measures were 57.7 °C and -42.2 kcal/mol.
For GTCAGAGGAAACTTTGAC ((((.((....)).)))), in that order: 37.8 °C and -32.4 kcal/mol.
For GATGGGGGAAACCCTGTC ((..(((....)))..)) the same measures were 33.2 °C and -22.5 kcal/mol.
Consider GGGAGACCGAAAGGTCCC (((..(((....)))))), for which the Tm in series [1] is 53.2 °C. For the same sequence, the folding enthalpy in series [2] is -12.8 kcal/mol.
For the sequence CGATTCGGAAACGATCG (((.(((....)))))), the Tm in series [1] is 44 °C. The folding enthalpy in series [2] is -32.8 kcal/mol.
As to GATCGAGGAAACTCGGTC ((.((((....)))).)), in series [1], the Tm is 50.5 °C. Moreover, the folding enthalpy in series [2] is -30.4 kcal/mol.
For GGCGACCGAAAGGTAGCC (((.(((....))).))), in that order: 69 °C and -26.2 kcal/mol.
For GTCATTGGAAACAATGGC (.(((((....))))).), in that order: 47.6 °C and -28.6 kcal/mol.
As for GACCGGGGAAACCTGGTC ((((.((....)).)))), the Tm in series [1] amounted to 55.4 °C. Moreover, the folding enthalpy in series [2] is -39.3 kcal/mol.
For GCACTCCGAAAGGATGC (((.(((....)))))), in that order: 51.7 °C and -29.4 kcal/mol.
For GCTAGGCGAAAGCGTTGC ((.(.((....)).).)), in that order: 42 °C and -21.9 kcal/mol.
For GCGTGTCGACGC ((((....)))) the same measures were 55.4 °C and -24.6 kcal/mol.
On to GTGTAAGCGAAAGCTCAC (((..(((....)))))), for which the Tm in series [1] amounted to 44.9 °C. The folding enthalpy in series [2] is -19.3 kcal/mol.
For GTATCCCGAAAGGGTTAC (((.(((....))).))) the same measures were 47.4 °C and -21 kcal/mol.
Consider TCCGGGAAACCGGA (((((....))))), for which, in series [1], the Tm is 53.2 °C. For the same sequence, in series [2], the folding enthalpy was -20.2 kcal/mol.
Consider GCGCTCGAAAGAGTCGC ((((((....))).))), for which, in series [1], the Tm turned out to be 57.7 °C. Moreover, the folding enthalpy in series [2] was -30.6 kcal/mol.
On to GGCAACGCGAAAGCGGCC (((..(((....)))))), for which the Tm in series [1] amounted to 59.7 °C. Besides, the folding enthalpy in series [2] is -19.8 kcal/mol.
For GCCCCCGAAAGGGTGGGC ((((((....)))..))) the same measures were 63.2 °C and -27.8 kcal/mol.
For GATCCAGCCTGGATC ((((((...)))))) the same measures were 52.2 °C and -34 kcal/mol.
As for GATCATGTTTATGATC ((((((....)))))), in series [1], the Tm came to 50 °C. For the same sequence, the folding enthalpy in series [2] was -39.1 kcal/mol.
For GATCGATCGTCGATC ((((((...)))))), the Tm in series [1] worked out at 51.7 °C. The folding enthalpy in series [2] is -28.7 kcal/mol.
For GATCGACGCGTCGATC ((((((....)))))), in that order: 68.2 °C and -52.3 kcal/mol.
For GGTGCTGGAAACAACACC ((((.((....)).)))), in that order: 46 °C and -37.6 kcal/mol.
For GGCCCCGAAAGGGCAGCC ((((((....)))..))), in that order: 58.6 °C and -12.8 kcal/mol.
